# Results as given in ChEMBL document CHEMBL3526002, “Tissue distribution and identification of radioactivity components at elimination phase after oral administration of [¹⁴C]CS-1036, an α-amylase inhibitor, to rats” (Drug Metab Dispos, 2013).
# Columns and labels:
# Small intestine [1] = test: Drug uptake in albino F344/DuCrlCrlj rat small intestine at 5 mg/kg, po after 4 hrs by liquid scintillation counting; assay type: ADME, organism-based; set-up: dose 5 mg/kg, dosed compound name [14C]CS-1036, route oral; conditions: in vivo
# Large intestine = test: Drug uptake in albino F344/DuCrlCrlj rat large intestine at 5 mg/kg, po after 4 hrs by liquid scintillation counting; assay type: ADME, organism-based; set-up: dose 5 mg/kg, dosed compound name [14C]CS-1036, route oral; conditions: in vivo
# Harderian gland [2] = test: Drug uptake in albino F344/DuCrlCrlj rat harderian gland at 5 mg/kg, po after 8 hrs by liquid scintillation counting; assay type: ADME, organism-based; set-up: dose 5 mg/kg, dosed compound name [14C]CS-1036, route oral; conditions: in vivo
# Lung = test: Drug uptake in albino F344/DuCrlCrlj rat lung at 5 mg/kg, po after 8 hrs by liquid scintillation counting; assay type: ADME, organism-based; set-up: dose 5 mg/kg, dosed compound name [14C]CS-1036, route oral; conditions: in vivo
# [3] = Drug uptake in albino F344/DuCrlCrlj rat brown fat at 5 mg/kg, po after 8 hrs by liquid scintillation counting; assay type: ADME, organism-based, Brown adipose tissue; set-up: dose 5 mg/kg, dosed compound name [14C]CS-1036, route oral; conditions: in vivo
# Plasma [4] = test: Drug uptake in albino F344/DuCrlCrlj rat plasma assessed as ng equivalent of CS-1036 at 5 mg/kg, po after 1 hr by liquid scintillation counting; assay type: ADME, organism-based; set-up: dose 5 mg/kg, dosed compound name [14C]CS-1036, route oral; conditions: in vivo
# [5] = Drug uptake in albino F344/DuCrlCrlj rat trachea assessed as ng equivalent of CS-1036 at 5 mg/kg, po after 1 hr by liquid scintillation counting; assay type: ADME, organism-based; set-up: dose 5 mg/kg, dosed compound name [14C]CS-1036, route oral; conditions: in vivo
# Heart = test: Drug uptake in albino F344/DuCrlCrlj rat heart assessed as ng equivalent of CS-1036 at 5 mg/kg, po after 1 hr by liquid scintillation counting; assay type: ADME, organism-based; set-up: dose 5 mg/kg, dosed compound name [14C]CS-1036, route oral; conditions: in vivo
# Liver [6] = test: Drug uptake in albino F344/DuCrlCrlj rat liver assessed as ng equivalent of CS-1036 at 5 mg/kg, po after 1 hr by liquid scintillation counting; assay type: ADME, organism-based; set-up: dose 5 mg/kg, dosed compound name [14C]CS-1036, route oral; conditions: in vivo
# [7] = Drug uptake in albino F344/DuCrlCrlj rat fat assessed as ng equivalent of CS-1036 at 5 mg/kg, po after 336 hrs by liquid scintillation counting; assay type: ADME, organism-based, Adipose tissue; set-up: dose 5 mg/kg, dosed compound name [14C]CS-1036, route oral; conditions: in vivo
# Method in brief: (§1)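 Male F344/DuCrlCrlj rats (bought at 7 weeks, acclimatized 5–6 days; 159–167 g; n = 3 per time point) received a single oral dose of [14C]CS-1036 at 5 mg/kg. White adipose tissue was collected after abdominal aortic bleeding at 1, 4, 8, 24, 72, 168 or 336 h. Samples were counted by LSC with external-standard efficiency correction. Results were converted to ng equivalents per g from specific activity and sample weight.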
# Kidney = test: Drug uptake in albino F344/DuCrlCrlj rat kidney assessed as ng equivalent of CS-1036 at 5 mg/kg, po after 72 hrs by liquid scintillation counting; assay type: ADME, organism-based; set-up: dose 5 mg/kg, dosed compound name [14C]CS-1036, route oral; conditions: in vivo
# Adrenal gland [8] = test: Drug uptake in albino F344/DuCrlCrlj rat adrenal gland assessed as ng equivalent of CS-1036 at 5 mg/kg, po after 72 hrs by liquid scintillation counting; assay type: ADME, organism-based; set-up: dose 5 mg/kg, dosed compound name [14C]CS-1036, route oral; conditions: in vivo
# Aorta = test: Drug uptake in albino F344/DuCrlCrlj rat aorta assessed as ng equivalent of CS-1036 at 5 mg/kg, po after 72 hrs by liquid scintillation counting; assay type: ADME, organism-based; set-up: dose 5 mg/kg, dosed compound name [14C]CS-1036, route oral; conditions: in vivo
# [9] = Drug uptake in albino F344/DuCrlCrlj rat skeletal muscle assessed as ng equivalent of CS-1036 at 5 mg/kg, po after 336 hrs by liquid scintillation counting; assay type: ADME, organism-based, Muscle tissue; set-up: dose 5 mg/kg, dosed compound name [14C]CS-1036, route oral; conditions: in vivo
# [10] = Drug uptake in albino F344/DuCrlCrlj rat bone marrow assessed as ng equivalent of CS-1036 at 5 mg/kg, po after 336 hrs by liquid scintillation counting; assay type: ADME, organism-based; set-up: dose 5 mg/kg, dosed compound name [14C]CS-1036, route oral; conditions: in vivo
# Plasma [11] = test: Drug uptake in albino F344/DuCrlCrlj rat plasma at 10 mg/kg, po after 8 to 72 hrs by liquid scintillation counting; assay type: ADME, organism-based; set-up: dose 10 mg/kg, dosed compound name [14C]CS-1036, route oral; conditions: in vivo
# Plasma [12] = test: Drug metabolism in albino F344/DuCrlCrlj rat plasma protein assessed as unbound parent compound and metabolite M1 level at 10 mg/kg, po administered for 5 days by liquid scintillation counting; assay type: ADME, organism-based; set-up: dose 10 mg/kg, dosed compound name [14C]CS-1036, route oral; conditions: in vivo, 120 h
# Method in brief: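 Male F344/DuCrlCrlj rats (n = 3) received oral [14C]CS-1036 at 10 mg/kg/day for 5 days at 24-h intervals, with food freely available. Plasma was taken from the abdominal aorta 24 h after the fifth dose and pooled. It was precipitated with acetonitrile, and the pellets were washed with 0.4 M TCA, 80% methanol and 30% ether/ethanol until washes were below twice background. Pellets were HCl-hydrolysed, and recovered radioactivity was counted by LSC.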
# Harderian gland [13] = test: Drug uptake in albino F344/DuCrlCrlj rat harderian gland assessed as ng equivalent of CS-1036 at 5 mg/kg, po after 168 hrs by liquid scintillation counting; assay type: ADME, organism-based; set-up: dose 5 mg/kg, dosed compound name [14C]CS-1036, route oral; conditions: in vivo
# [14] = Drug uptake in albino F344/DuCrlCrlj rat trachea assessed as ng equivalent of CS-1036 at 5 mg/kg, po after 168 hrs by liquid scintillation counting; assay type: ADME, organism-based; set-up: dose 5 mg/kg, dosed compound name [14C]CS-1036, route oral; conditions: in vivo
# [15] = Drug uptake in albino F344/DuCrlCrlj rat mandibular gland assessed as ng equivalent of CS-1036 at 5 mg/kg, po after 168 hrs by liquid scintillation counting; assay type: ADME, organism-based; set-up: dose 5 mg/kg, dosed compound name [14C]CS-1036, route oral; conditions: in vivo
# Spleen = test: Drug uptake in albino F344/DuCrlCrlj rat spleen assessed as ng equivalent of CS-1036 at 5 mg/kg, po after 168 hrs by liquid scintillation counting; assay type: ADME, organism-based; set-up: dose 5 mg/kg, dosed compound name [14C]CS-1036, route oral; conditions: in vivo
# [16] = Drug uptake in albino F344/DuCrlCrlj rat skeletal muscle at 5 mg/kg, po after 72 hrs by liquid scintillation counting; assay type: ADME, organism-based, Muscle tissue; set-up: dose 5 mg/kg, dosed compound name [14C]CS-1036, route oral; conditions: in vivo
# [17] = Drug uptake in albino F344/DuCrlCrlj rat brown fat assessed as ng equivalent of CS-1036 at 5 mg/kg, po after 4 hrs by liquid scintillation counting; assay type: ADME, organism-based, Brown adipose tissue; set-up: dose 5 mg/kg, dosed compound name [14C]CS-1036, route oral; conditions: in vivo
# Small intestine [18] = test: Drug uptake in albino F344/DuCrlCrlj rat small intestine assessed as ng equivalent of CS-1036 at 5 mg/kg, po after 4 hrs by liquid scintillation counting; assay type: ADME, organism-based; set-up: dose 5 mg/kg, dosed compound name [14C]CS-1036, route oral; conditions: in vivo
# Cerebellum [19] = test: Drug uptake in albino F344/DuCrlCrlj rat cerebellum assessed as ng equivalent of CS-1036 at 5 mg/kg, po after 8 hrs by liquid scintillation counting; assay type: ADME, organism-based; set-up: dose 5 mg/kg, dosed compound name [14C]CS-1036, route oral; conditions: in vivo
# [20] = Drug uptake in albino F344/DuCrlCrlj rat urinary bladder assessed as ng equivalent of CS-1036 at 5 mg/kg, po after 168 hrs by liquid scintillation counting; assay type: ADME, organism-based; set-up: dose 5 mg/kg, dosed compound name [14C]CS-1036, route oral; conditions: in vivo
# Harderian gland [21] = test: Drug uptake in albino F344/DuCrlCrlj rat harderian gland at 5 mg/kg, po after 1 hr by liquid scintillation counting; assay type: ADME, organism-based; set-up: dose 5 mg/kg, dosed compound name [14C]CS-1036, route oral; conditions: in vivo
# Adrenal gland [22] = test: Drug uptake in albino F344/DuCrlCrlj rat adrenal gland at 5 mg/kg, po after 1 hr by liquid scintillation counting; assay type: ADME, organism-based; set-up: dose 5 mg/kg, dosed compound name [14C]CS-1036, route oral; conditions: in vivo
# Cerebellum [23] = test: Drug uptake in albino F344/DuCrlCrlj rat cerebellum at 5 mg/kg, po after 168 hrs by liquid scintillation counting; assay type: ADME, organism-based; set-up: dose 5 mg/kg, dosed compound name [14C]CS-1036, route oral; conditions: in vivo
# [24] = Drug uptake in albino F344/DuCrlCrlj rat thyroid gland at 5 mg/kg, po after 168 hrs by liquid scintillation counting; assay type: ADME, organism-based; set-up: dose 5 mg/kg, dosed compound name [14C]CS-1036, route oral; conditions: in vivo
# Liver [25] = test: Drug uptake in albino F344/DuCrlCrlj rat liver at 5 mg/kg, po after 168 hrs by liquid scintillation counting; assay type: ADME, organism-based; set-up: dose 5 mg/kg, dosed compound name [14C]CS-1036, route oral; conditions: in vivo
# [26] = Drug uptake in albino F344/DuCrlCrlj rat thyroid gland assessed as ng equivalent of CS-1036 at 5 mg/kg, po after 24 hrs by liquid scintillation counting; assay type: ADME, organism-based; set-up: dose 5 mg/kg, dosed compound name [14C]CS-1036, route oral; conditions: in vivo
# [27] = Drug uptake in albino F344/DuCrlCrlj rat fat assessed as ng equivalent of CS-1036 at 5 mg/kg, po after 24 hrs by liquid scintillation counting; assay type: ADME, organism-based, Adipose tissue; set-up: dose 5 mg/kg, dosed compound name [14C]CS-1036, route oral; conditions: in vivo; method in brief: as §1
# Zone of skin = test: Drug uptake in albino F344/DuCrlCrlj rat skin assessed as ng equivalent of CS-1036 at 5 mg/kg, po after 24 hrs by liquid scintillation counting; assay type: ADME, organism-based; set-up: dose 5 mg/kg, dosed compound name [14C]CS-1036, route oral; conditions: in vivo
structure (smiles),measurement,setting,value
C[C@H]1O[C@@H](O[C@H]2[C@H](O)[C@@H](O)[C@@H](O[14C@H]3[14C@H](O)[14CH2]N[14C@@H]3[14CH2]O)O[C@@H]2CO)[C@H](O)[C@@H](O)[C@@H]1O,Radiolabel recovery,Small intestine [1],965 ngequiv/g
same,Radiolabel recovery,Large intestine,5930 ngequiv/g
same,Radiolabel recovery,Harderian gland [2],55.9 ngequiv/g
same,Radiolabel recovery,Lung,64.8 ngequiv/g
same,Radiolabel recovery,[3],28.9 ngequiv/g
same,Radiolabel recovery,Plasma [4],12.7 ngequiv/ml
same,Radiolabel recovery,[5],7.4 ngequiv/g
same,Radiolabel recovery,Heart,1.1 ngequiv/g
same,Radiolabel recovery,Liver [6],60 ngequiv/g
same,Radiolabel recovery,[7],63 ngequiv/g
same,Radiolabel recovery,Kidney,29.7 ngequiv/g
same,Radiolabel recovery,Adrenal gland [8],30.3 ngequiv/g
same,Radiolabel recovery,Aorta,16.1 ngequiv/g
same,Radiolabel recovery,[9],3.46 ngequiv/g
same,Radiolabel recovery,[10],11.4 ngequiv/g
same,Drug uptake,Plasma [11],Active
same,Radiolabel recovery,Plasma [12],11.3%
same,Radiolabel recovery,Harderian gland [13],9 ngequiv/g
same,Radiolabel recovery,[14],10.4 ngequiv/g
same,Radiolabel recovery,[15],7 ngequiv/g
same,Radiolabel recovery,Spleen,6.2 ngequiv/g
same,Radiolabel recovery,[16],16.5 ngequiv/g
same,Radiolabel recovery,[17],2.5 ngequiv/g
same,Radiolabel recovery,Small intestine [18],903 ngequiv/g
same,Radiolabel recovery,Cerebellum [19],1.18 ngequiv/g
same,Radiolabel recovery,[20],6.6 ngequiv/g
same,Radiolabel recovery,Harderian gland [21],30.2 ngequiv/g
same,Radiolabel recovery,Adrenal gland [22],32.2 ngequiv/g
same,Radiolabel recovery,Cerebellum [23],7.12 ngequiv/g
same,Radiolabel recovery,[24],33.7 ngequiv/g
same,Radiolabel recovery,Liver [25],14.3 ngequiv/g
same,Radiolabel recovery,[26],20 ngequiv/g
same,Radiolabel recovery,[27],21 ngequiv/g
same,Radiolabel recovery,Zone of skin,8.2 ngequiv/g
